Measured values taken from PMC2774482 (Basic & Clinical Pharmacology & Toxicology, 2009).
Where a name gives a salt, the structure may show the parent alone.

Key:
[1] = tested on: Caco-2 cell monolayers; assay: Bidirectional transepithelial transport across Caco-2 cell monolayers; type: in vitro ADME, human; details: for increase of the efflux (B–A): physiological pH 7.4/7.4
[2] = tested on: Caco-2 cell monolayers; assay: Paracellular transport of [^3H]-mannitol across Caco-2 monolayers; type: in vitro ADME, human; details: apical to basolateral (A-B), over 3 hr
Method in brief: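 Caco-2 TC7 cells (passages 40–55) seeded at 65,000 cells/cm2 on 0.4 µm polycarbonate Transwell inserts and used 20–21 days post-seeding. [3H]-mannitol (0.5 µCi/ml) serves as the paracellular marker for tight-junction integrity. Apical-to-basolateral permeability is followed over 3 hr, with basolateral samples taken at several times and counted by liquid scintillation.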

[3] = pKa / ionisation; type: physicochemical; details: at both pH 6.8 and 7.4
[4] = tested on: P-gp; assay: Bidirectional transepithelial transport across Caco-2 cell monolayers; type: in vitro ADME, human; details: human, Caco-2, pH 6.8, with cyclosporine A 10 µM, rhodamine 123 5 µM, pH 6.8/7.4, + cyclosporine A 10 µM
[5] = as above; type: in vitro ADME, human; details: human, rhodamine 123 5 µM, pH 6.8/7.4, control (no inhibitor)
[6] = 1 µM, pH 6.8/7.4, + 10 µM Cyclosporine A
[7] = 1 µM, pH 7.4/7.4, + 4 µM GF120918
[8] = 1 µM, pH 7.4/7.4, + 10 µM Cyclosporine A
[9] = 1 µM, pH 7.4/7.4, no inhibitor, control of GF120918 experiment (Table 2)
[10] = 10 µM, pH 6.8/7.4, + 10 µM Cyclosporine A
[11] = 10 µM, pH 6.8/7.4, no inhibitor
[12] = 10 µM, pH 7.4/7.4, + 10 µM Cyclosporine A
[13] = 10 µM, pH 7.4/7.4, no inhibitor
[14] = 50 µM, pH 6.8/7.4, + 10 µM Cyclosporine A
[15] = 50 µM, pH 6.8/7.4, no inhibitor
[16] = 50 µM, pH 7.4/7.4, + 10 µM Cyclosporine A
[17] = 50 µM, pH 7.4/7.4, no inhibitor
[18] = 100 µM, pH 6.8/7.4, + 10 µM Cyclosporine A
[19] = 100 µM, pH 6.8/7.4, no inhibitor
[20] = 100 µM, pH 7.4/7.4, + 10 µM Cyclosporine A
[21] = 100 µM, pH 7.4/7.4, no inhibitor
[22] = in the presence of cyclosporine A

SMILES: COc1cccc(C2(O)CCCCC2CN(C)C)c1 (single isomer, unassigned; (-)) [(−)-TMD, (−)-tramadol]
- Papp (A – B) [1, 6]: 18.7 ± 1.1 (cm/sec.) (10^−6)
- Papp (B – A) [1, 6]: 36.0 ± 0.3 (cm/sec.) (10^−6)
- Papp (A – B) ([1]; 1 µM, pH 6.8/7.4, no inhibitor): 16.7 ± 0.5 (cm/sec.) (10^−6)
- Papp (B – A) ([1]; 1 µM, pH 6.8/7.4, no inhibitor): 32.2 ± 0.5 (cm/sec.) (10^−6)
- Papp (A – B) [1, 7]: 44.8 ± 4.0 (cm/sec.) (10^−6)
- Papp (B – A) [1, 7]: 61.3 ± 2.8 (cm/sec.) (10^−6)
- Papp (A – B) [1, 8]: 29.2 ± 1.1 (cm/sec.) (10^−6)
- Papp (B – A) [1, 8]: 34.2 ± 0.8 (cm/sec.) (10^−6)
- Papp (A – B) ([1]; 1 µM, pH 7.4/7.4, no inhibitor): 31.0 ± 1.9 (cm/sec.) (10^−6)
- Papp (B – A) ([1]; 1 µM, pH 7.4/7.4, no inhibitor): 30.8 ± 1.8 (cm/sec.) (10^−6)
- Papp (A – B) [1, 9]: 43.8 ± 5.8 (cm/sec.) (10^−6)
- Papp (B – A) [1, 9]: 51.1 ± 1.9 (cm/sec.) (10^−6)
- Papp (A – B) [1, 10]: 10.2 ± 1.0 (cm/sec.) (10^−6)
- Papp (B – A) [1, 10]: 28.9 ± 0.5 (cm/sec.) (10^−6)
- Papp (A – B) [1, 11]: 11.0 ± 0.5 (cm/sec.) (10^−6)
- Papp (B – A) [1, 11]: 26.9 ± 0.5 (cm/sec.) (10^−6)
- Papp (A – B) [1, 12]: 29.9 ± 1.5 (cm/sec.) (10^−6)
- Papp (B – A) [1, 12]: 39.0 ± 0.6 (cm/sec.) (10^−6)
- Papp (A – B) [1, 13]: 33.5 ± 2.2 (cm/sec.) (10^−6)
- Papp (B – A) [1, 13]: 37.2 ± 0.4 (cm/sec.) (10^−6)
- Papp (A – B) [1, 14]: 9.4 ± 0.6 (cm/sec.) (10^−6)
- Papp (B – A) [1, 14]: 31.2 ± 0.8 (cm/sec.) (10^−6)
- Papp (A – B) [1, 15]: 10.3 ± 0.5 (cm/sec.) (10^−6)
- Papp (B – A) [1, 15]: 25.4 ± 2.3 (cm/sec.) (10^−6)
- Papp (A – B) [1, 16]: 50.9 ± 1.7 (cm/sec.) (10^−6)
- Papp (B – A) [1, 16]: 68.9 ± 0.4 (cm/sec.) (10^−6)
- Papp (A – B) [1, 17]: 52.9 ± 1.0 (cm/sec.) (10^−6)
- Papp (B – A) [1, 17]: 63.4 ± 3.8 (cm/sec.) (10^−6)
- Papp (A – B) [1, 18]: 21.7 ± 2.0 (cm/sec.) (10^−6)
- Papp (B – A) [1, 18]: 62.5 ± 2.0 (cm/sec.) (10^−6)
- Papp (A – B) [1, 19]: 22.4 ± 1.8 (cm/sec.) (10^−6)
- Papp (B – A) [1, 19]: 61.3 ± 1.0 (cm/sec.) (10^−6)
- Papp (A – B) [1, 20]: 37.3 ± 1.0 (cm/sec.) (10^−6)
- Papp (B – A) [1, 20]: 67.7 ± 1.5 (cm/sec.) (10^−6)
- Papp (A – B) [1, 21]: 41.1 ± 2.9 (cm/sec.) (10^−6)
- Papp (B – A) [1, 21]: 64.3 ± 3.4 (cm/sec.) (10^−6)
- increase of the efflux (B–A) ([1]; GF120918, 1 µM): 17%
- increase of the efflux (B–A) [1, 22]: up to 10%

SMILES: COc1cccc(C2(O)CCCCC2CN(C)C)c1 (single isomer, unassigned; (+)) [(+)-TMD, (+)-tramadol]
- Papp (A – B) [1, 6]: 15.6 ± 1.2 (cm/sec.) (10^−6)
- Papp (B – A) [1, 6]: 34.0 ± 0.7 (cm/sec.) (10^−6)
- Papp (A – B) ([1]; 1 µM, pH 6.8/7.4, no inhibitor): 14.1 ± 0.8 (cm/sec.) (10^−6)
- Papp (B – A) ([1]; 1 µM, pH 6.8/7.4, no inhibitor): 31.1 ± 0.8 (cm/sec.) (10^−6)
- Papp (A – B) [1, 7]: 45.8 ± 3.7 (cm/sec.) (10^−6)
- Papp (B – A) [1, 7]: 60.6 ± 2.1 (cm/sec.) (10^−6)
- Papp (A – B) [1, 8]: 26.2 ± 3.4 (cm/sec.) (10^−6)
- Papp (B – A) [1, 8]: 34.6 ± 0.8 (cm/sec.) (10^−6)
- Papp (A – B) ([1]; 1 µM, pH 7.4/7.4, no inhibitor): 28.1 ± 0.5 (cm/sec.) (10^−6)
- Papp (B – A) ([1]; 1 µM, pH 7.4/7.4, no inhibitor): 31.5 ± 1.3 (cm/sec.) (10^−6)
- Papp (A – B) [1, 9]: 42.6 ± 6.2 (cm/sec.) (10^−6)
- Papp (B – A) [1, 9]: 52.3 ± 2.9 (cm/sec.) (10^−6)
- Papp (A – B) [1, 10]: 9.6 ± 1.1 (cm/sec.) (10^−6)
- Papp (B – A) [1, 10]: 28.8 ± 0.6 (cm/sec.) (10^−6)
- Papp (A – B) [1, 11]: 11.0 ± 0.7 (cm/sec.) (10^−6)
- Papp (B – A) [1, 11]: 26.9 ± 0.5 (cm/sec.) (10^−6)
- Papp (A – B) [1, 12]: 30.2 ± 2.1 (cm/sec.) (10^−6)
- Papp (B – A) [1, 12]: 39.4 ± 0.8 (cm/sec.) (10^−6)
- Papp (A – B) [1, 13]: 33.5 ± 1.4 (cm/sec.) (10^−6)
- Papp (B – A) [1, 13]: 38.8 ± 1.6 (cm/sec.) (10^−6)
- Papp (A – B) [1, 14]: 9.3 ± 0.6 (cm/sec.) (10^−6)
- Papp (B – A) [1, 14]: 31.2 ± 0.7 (cm/sec.) (10^−6)
- Papp (A – B) [1, 15]: 10.3 ± 0.5 (cm/sec.) (10^−6)
- Papp (B – A) [1, 15]: 25.6 ± 2.3 (cm/sec.) (10^−6)
- Papp (A – B) [1, 16]: 49.9 ± 2.5 (cm/sec.) (10^−6)
- Papp (B – A) [1, 16]: 69.6 ± 0.7 (cm/sec.) (10^−6)
- Papp (A – B) [1, 17]: 52.5 ± 1.1 (cm/sec.) (10^−6)
- Papp (B – A) [1, 17]: 65.3 ± 1.0 (cm/sec.) (10^−6)
- Papp (A – B) [1, 18]: 21.7 ± 1.9 (cm/sec.) (10^−6)
- Papp (B – A) [1, 18]: 61.7 ± 2.0 (cm/sec.) (10^−6)
- Papp (A – B) [1, 19]: 22.6 ± 1.9 (cm/sec.) (10^−6)
- Papp (B – A) [1, 19]: 60.9 ± 1.3 (cm/sec.) (10^−6)
- Papp (A – B) [1, 20]: 39.1 ± 1.5 (cm/sec.) (10^−6)
- Papp (B – A) [1, 20]: 68.2 ± 0.9 (cm/sec.) (10^−6)
- Papp (A – B) [1, 21]: 41.7 ± 3.6 (cm/sec.) (10^−6)
- Papp (B – A) [1, 21]: 66.9 ± 0.4 (cm/sec.) (10^−6)
- increase of the efflux (B–A) ([1]; GF120918, 1 µM): 17%
- increase of the efflux (B–A) [1, 22]: up to 10%

SMILES: OC[C@@H](O)[C@@H](O)[C@H](O)[C@H](O)CO [[^3H]-mannitol]
- transport rate [2]: < 1 % per hr

SMILES: COc1cccc(C2(O)CCCCC2CN(C)C)c1 (centres unmarked) [TMD, Tramadol hydrochloride]
- ionised (protonated) form [3]: 100%

SMILES: COC(=O)c1ccccc1-c1c2ccc(=N)cc-2oc2cc(N)ccc12 [rhodamine 123]
- Papp A→B at 3 h, 5 µM ([4]; Papp(A–B)): 7.8 ± 0.3 ×10⁻⁶ cm/s
- Papp B→A at 3 hr, 5 µM ([4]; Papp(B–A)): 1.2 ± 0.3 ×10⁻⁶ cm/s
- Papp A→B at 3 h, 5 µM ([5]; Caco-2, pH 6.8, Papp(A–B)): 4.8 ± 0.2 ×10⁻⁶ cm/s
- Papp B→A at 3 hr, 5 µM ([5]; Caco-2, pH 6.8, Papp(B–A)): 6.4 ± 0.7 ×10⁻⁶ cm/s
- decrease of secretory transport ([1]; in the presence of the P-gp inhibitor cyclosporine A): 80%
